Screens deposited in PubChem by several laboratories.
This is a sample that favours compounds with a hit; in the whole collection about 3.6% have one here.
FGF22 binding = shifts melting point of recombinant human FGF22. activity (Tm shift, normalised), % at 9.99 µM. actives 1.5% (n = 340,000). recombinant FGF22 thermal shift, SYPRO orange fluorescence; percent of sucrose octasulfate shift, DMSO zero;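 active = mean Tm shift, scaled 0 neutral to 100 positive control, at about 1.3% or above, every replicate too, limit read from the data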
Target sequence (Q9HCT0 whole entry, looked up): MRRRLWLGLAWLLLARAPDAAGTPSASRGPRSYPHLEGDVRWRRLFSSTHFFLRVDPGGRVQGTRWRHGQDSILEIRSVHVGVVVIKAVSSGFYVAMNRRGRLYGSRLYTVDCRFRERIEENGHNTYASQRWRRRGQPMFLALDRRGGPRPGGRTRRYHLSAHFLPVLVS
GRIN3A LBD mod = NR3A (human) ligand-binding domain modulation; NR3A LBD differential scanning fluorimetry, Tm shift; 0% = protein alone, 100% = glycine-bound protein; Tm shift relative to glycine control, % at 25 µM; actives 2.5% (n = 340,000); AID 1259313;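 active = melting temperature shift of at least 10% of the positive control shift, at one fixed dose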
DNA FID counter-1 = displaces DNA intercalator in HCV helicase counter-screen; actives 0.17% (n = 290,000); inhibition, % at 7.9 µM; DNA fluorescent intercalator displacement, fluorescence;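 also: 0% = vehicle and 100% = reference compound; higher means more ethidium bromide displaced from hairpin DNA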
HCV NS3 hel inh = HCV NS3 helicase inhibition; NS3 helicase DNA unwinding, Cy5 molecular beacon fluorescence; inhibition, % at 10.9 µM; actives 0.56% (n = 290,000);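 active = inhibition above the mean of all tested compounds plus 3 SD, set per campaign, cut at about 35% in these data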;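 also: 0% = DMSO wells and 100% = thioflavine S control wells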
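assay system = NS3 helicase fragment of HCV | buffer or medium = MOPS pH 6.5, MgCl2, DTT, Tween20, BSA | timing = 60 min unwinding reaction at 25 °C after ATP addition | signal = Cy5 beacon fluorescence read at start and 1 h | read-out basis = % inhibition of unwinding | control set = low DMSO, high thioflavine S at 110 µM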
ZTA counter = counter-screen for EBNA-1 inhibitors: inhibitors of Epstein-Barr virus ZTA; actives 0.15% (n = 320,000); AID 2234; ZTA-DNA binding, fluorescence polarization; P03206; inhibition, % at 11 µM; in the data active = inhibition above about 33%
Target sequence (P03206 whole entry, looked up): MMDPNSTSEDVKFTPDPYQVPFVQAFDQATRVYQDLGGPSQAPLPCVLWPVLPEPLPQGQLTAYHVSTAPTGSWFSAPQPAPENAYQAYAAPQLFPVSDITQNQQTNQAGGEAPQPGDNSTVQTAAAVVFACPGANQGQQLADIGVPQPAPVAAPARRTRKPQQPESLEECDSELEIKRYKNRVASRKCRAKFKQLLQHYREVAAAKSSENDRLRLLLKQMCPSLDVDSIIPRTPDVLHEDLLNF
EBNA-1 inh = blocks EBNA-1 binding to DNA. EBNA-1 DNA binding, fluorescence polarization. inhibition, % at 14.8 µM. actives 0.34% (n = 300,000); in the data active = inhibition above about 28%
NS3 helicase cf = HCV NS3 helicase inhibition, confirmation assay; inhibition, % at 10.9 µM; AID 1943; NS3 helicase DNA unwinding, Cy5 molecular beacon fluorescence; actives 31% (n = 1,600); shares compounds with HCV NS3 hel inh;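 active = inhibition above the mean of all tested compounds plus 3 SD, cutoff set per campaign, cut at about 36% in these data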
DNA FID counter-2 = displaces DNA intercalator in HCV helicase counter-screen | shares compounds with HCV NS3 hel inh | DNA fluorescent intercalator displacement, fluorescence | AID 1945 | inhibition, % at 7.9 µM | actives 4% (n = 1,600);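 also: 0% = vehicle and 100% = reference compound; higher means more displacement of ethidium bromide from the DNA hairpin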
DNA FID DR = displaces fluorescent intercalator from DNA, HCV helicase counter-screen; shares compounds with HCV NS3 hel inh; fluorescent intercalator displacement from DNA, fluorescence; IC50, µM; 120 tested, under 10 active; call rule not given here
The depositor's hits bear a star; i = inactive; / = no result shown; + = active, no number. Rule as the data show it, unless noted: active = inhibition above about 37%; inactive = the rest.

SMILES | FGF22 binding | GRIN3A LBD mod | DNA FID counter-1 | HCV NS3 hel inh | ZTA counter | EBNA-1 inh | NS3 helicase cf | DNA FID counter-2 | others
O=C(Nc1ccccc1N1CCOCC1)c1cccnc1Cl | -0.2 | 0.0 | 46.8* | 53.3* | 9.6 | -2.8 | -17.5 | -3.6
Cc1ccc(S(=O)(=O)N2CCOCC2)cc1NC(=O)COC(=O)CCC(=O)c1cccs1 | / | -0.8 | -18.9 | 1.2 | 12.3 | 0.7 | / | /
COc1ccc2c3c([nH]c2c1)[C@H](CO)N(C(=O)CN(C)C)CC31CN(Cc2ccccc2)C1 | -0.1 | / | / | / | / | / | / | /
O=S(=O)(O)c1cccc2c(N=Nc3ccc(O)c4ncccc34)cccc12 | / | 1.2 | 15.2 | 84.2* | 28.5 | 27.4 | 77.4* | 8.9
Cc1[nH]n(-c2ccccc2)c(=O)c1C=Nc1cccc(F)c1 | 0.0 | 0.9 | 2.0 | -6.0 | 7.2 | -9.8 | / | /
COc1ccc(Sc2ccc(/C=C3\C(=O)NN(c4ccccc4)C3=O)o2)cc1 | / | -24.5 | -14.4 | 47.4* | 6.6 | -8.3 | 60.0* | 17.4
O=C(Nc1ccccc1)C1=C(O)CC(c2ccoc2)CC1=Nc1ccccc1 (configuration not stated) | / | 0.8 | -13.3 | 41.2* | -8.3 | 1.5 | -6.7 | 9.7
COc1ccc(C(=O)c2cc([N+](=O)[O-])ccc2N2CCCC2)cc1 | / | 4.6 | 2.4 | 3.6 | -5.0 | 13.5 | / | /
Cc1[nH]n(C(N)=S)c(=O)c1N=Nc1cccc(Cl)c1 | 0.2 | 9.8 | -8.1 | 58.2* | -17.2 | -6.2 | -19.6 | 16.7
Cc1ccc(C)c(-c2nnc(NC(=O)Cc3ccc(F)cc3)o2)c1 | / | -1.9 | -16.3 | 42.3* | 0.1 | 1.4 | -12.8 | 0.9
C[C@H]1CCCCO[C@H](CN(C)Cc2ccc(C(=O)O)cc2)[C@@H](C)CN([C@@H](C)CO)C(=O)c2cc(NC(=O)CCC(F)(F)F)ccc2O1 | 0.2 | / | / | / | / | / | / | /
Cc1sc(NC(=O)C2CCCCC2C(=O)O)c(C(N)=O)c1-c1ccc(C(C)C)cc1 (configuration not stated) | / | -1.5 | -28.3 | 39.1* | 9.2 | 0.1 | 77.3* | -22.4
C[C@@H]1CCCCO[C@@H](CN(C)C(=O)CCC(F)(F)F)[C@@H](C)CN([C@H](C)CO)C(=O)c2cc(NC(=O)c3ccncc3)ccc2O1 | -0.1 | / | / | / | / | / | / | /
C[C@@H]1CCCCO[C@H](CN(C)Cc2ccccc2)[C@@H](C)CN([C@H](C)CO)C(=O)c2cc(NC(=O)C3CCCCC3)ccc2O1 | -0.1 | / | / | / | / | / | / | /
COc1ccc(/C=N\NC(=O)c2cc(O)c(O)c(O)c2)cc1COc1ccc(C(=O)OCC(C)C)cc1 | 0.2 | 76.9* | -16.4 | 38.6* | -3.4 | 0.2 | 55.9* | -8.6 | DNA FID DR=>79.4
O=C(O)C1Nc2c(O)cccc2C2C=CCC12 (configuration not stated) | -0.2 | -4.8 | 0.3 | 58.2* | 30.4 | 42.3* | 110.3* | 13.7 | DNA FID DR=>79.4
COCC(=O)Nc1ccc2c(c1)C(=O)N(C)[C@H]1CC[C@H](CC(=O)NCc3ccc(OC)cc3)O[C@@H]1CO2 | 0.2 | / | / | / | / | / | / | /
O=C(COC(=O)/C=C/c1ccccc1[N+](=O)[O-])Nc1ccc(S(=O)(=O)N2CCOCC2)cc1 | 43.4* | -15.8 | / | / | / | / | / | /
Cc1ccc(S(=O)(=O)N(C)C[C@@H]2OCCCC[C@H](C)Oc3ccc(NC(=O)Nc4c(C)noc4C)cc3C(=O)N([C@H](C)CO)C[C@@H]2C)cc1 | -0.3 | / | / | / | / | / | / | /
CCc1cc2cc(C)ccc2nc1SCC(=O)NC1CCCC1 | 0.6 | -2.0 | -38.4 | 55.3* | -10.5 | -2.5 | 0.5 | -14.5
Cc1cccc2nc(-c3ccco3)c(Nc3ccc4c(c3)OCO4)n12 | -0.2 | -2.2 | -29.9 | 40.3* | 15.1 | -5.9 | 8.8 | 2.7
COCCOC(=O)C1=C(C)NC(=O)NC1c1ccc(-c2cc(Cl)ccc2Cl)o1 (configuration not stated) | 0.5 | -2.7 | -46.9 | 42.9* | 0.1 | 2.8 | -19.6 | -19.4
O=C(C[C@H]1CC[C@H]2[C@@H](COC[C@@H](O)CN2Cc2ccc(Cl)cc2)O1)NCc1cccc(F)c1 | -0.4 | / | / | / | / | / | / | /
COc1ccc(-c2cc(C(=O)Nc3c(C)nn(Cc4ccccc4)c3C)no2)cc1 | / | -3.3 | -29.3 | -1.3 | -11.0 | 14.3 | / | /
C[C@@H]1CN([C@H](C)CO)C(=O)c2cc(NC(=O)Cc3cn(C)c4ccccc34)ccc2O[C@@H]1CN(C)Cc1ccncc1 | -0.2 | / | / | / | / | / | / | /
SMILES | FGF22 binding | GRIN3A LBD mod | DNA FID counter-1 | HCV NS3 hel inh | ZTA counter | EBNA-1 inh | NS3 helicase cf | DNA FID counter-2 | others
C[C@H]1CN([C@@H](C)CO)C(=O)c2cc(C3=CCCCC3)cnc2O[C@@H]1CN(C)Cc1ccccc1F | 0.1 | / | / | / | / | / | / | /
O=C(Nc1ccccc1F)N[C@H]1CC[C@H](CCNC(=O)C2CCCC2)O[C@H]1CO | 0.1 | / | / | / | / | / | / | /
CCOc1ccc(N=C2NN=C(c3cc(C)n(CC4CCCO4)c3C)CS2)cc1 (configuration not stated) | 42.7 | -3.1 | -10.9 | 40.7* | 9.3 | 2.2 | 16.9 | 11.7
CCCOC(=O)/C(=C\C=C\c1ccco1)NC(=O)c1ccccc1 | 0.2 | -1.1 | -27.9 | 40.3* | 12.5 | 2.2 | -5.5 | -13.6
Cc1c(C#N)c(O)[nH]c(=O)c1N=Nc1ccc(Cl)c(C(=O)O)c1 | -0.3 | -0.5 | -2.5 | 5.2 | -1.1 | 5.5 | / | /
C[C@@H]1CN([C@@H](C)CO)C(=O)c2cccc(NC(=O)Nc3ccc(F)cc3)c2O[C@@H]1CN(C)S(=O)(=O)c1ccccc1 | 0.1 | / | / | / | / | / | / | /
O=c1ccc2c(-c3ccccc3)c3ccc(O)cc3oc-2c1 | -0.1 | -0.2 | -17.9 | 73.3* | 5.8 | 0.0 | 67.5* | -11.2 | DNA FID DR=>79.4
COc1ccc(S(=O)(=O)Nc2cc(Sc3ncn[nH]3)c(O)c3ccccc23)cc1 | / | / | 5.4 | 7.2 | / | / | / | /
COc1ccc(OC)c(-c2c3cc(O)c(=O)cc-3oc3cc(O)c(O)cc23)c1 | / | -17.4 | -10.4 | 43.9* | 6.2 | 19.5 | 86.7* | i
CCN(CC)c1ccc(S(=O)(=O)Nc2cc(Cl)ccc2Cl)cc1NC(=S)NC(=O)C1CCCC1 | 0.1 | 14.1* | -32.6 | 58.4* | -2.1 | 13.1 | 23.3 | -8.9
CCOC(=O)CCSc1nc(C)c2cc(OC)ccc2n1 | / | -0.7 | -8.8 | 3.5 | -11.8 | -3.5 | / | /
CCCNC(=S)Nc1cccc(C(F)(F)F)c1 | / | 1.6 | 2.7 | 7.2 | -9.9 | 4.6 | / | /
COc1ccc(S(=O)(=O)Nc2ccc3c(c2)C(=O)N([C@@H](C)CO)C[C@@H](C)[C@H](CN(C)Cc2ccc4c(c2)OCO4)OCCCC[C@@H](C)O3)cc1 | -0.1 | / | / | / | / | / | / | /
O=C(O)C1Nc2ccc(Br)cc2C2C=CCC12 (configuration not stated) | / | -7.6 | -12.3 | 42.7* | 24.2 | 22.0 | 88.2* | -3.8
Cc1cc(/C=C2\SC(=S)NC2=O)c(C)n1-c1ccccc1 | -0.1 | -0.1 | -9.6 | 38.7* | -3.8 | 4.6 | 13.1 | -5.0
